Experimental data gathered from unrelated publications.
Compare with care: the assays were run in different laboratories.
KMT5A: N-lysine methyltransferase KMT5A (KMT5A, Homo sapiens, UniProt Q9NQR1)
EP300: Histone acetyltransferase p300 (EP300, Homo sapiens, UniProt Q09472)

Structure (SMILES) | target | assay | conditions | measurement | result
Nc1ncnc2c1ncn2[C@@H]1O[C@H](CSCC[C@H](N)C(=O)O)[C@@H](O)[C@H]1O | Protein arginine N-methyltransferase 6 (PRMT6, Homo sapiens, UniProt Q96LA8) | thermal stability, DSF | 100 µM | ΔTm | 8.4 °C
O=C(c1ccc(F)cc1)N(Cc1ccccc1)C1CCCCC1 | Delta-type opioid receptor (OPRD1, Homo sapiens, UniProt P41143) | ligand displacement | 10 µM | inhibition | 0%
O=c1oc2c(O)c(O)cc3c(=O)oc4c(O)c(O)cc1c4c23 | KMT5A | cell-free assay | 10 µM | inhibition | 2%
Nc1ncnc2occ(-c3ccc(NC(=O)Nc4cc(C(F)(F)F)ccc4F)cc3)c12 | Tyrosine-protein kinase ABL1, non-phosphorylated (ABL1, Homo sapiens, UniProt P00519, F317I) | cell-free assay, inhibitor | 20 µM | remaining signal | 0.45%
O=c1c(O)cccc2cc(O)c(O)c(O)c12 | KMT5A | cell-free assay | 10 µM | inhibition | 7%
NS(=O)(=O)c1ccc(Nc2nc(-c3ccc(F)cc3)c3ccccc3n2)cc1 | EP300 | binding, competition with immobilised ligand | 1 µM | remaining binding | 62%
Cc1cnc(NC2CCOCC2)nc1-n1cnc(C(=O)NC(CN)c2cc(F)cc(Cl)c2)c1 (centres unmarked) | Tyrosine-protein kinase ABL1 (ABL1, Homo sapiens, UniProt P00519, M351T) | enzyme activity, inhibitor, radiometric | 1 µM | remaining activity | 95%
Cc1cnc(Nc2ccc(OCCN3CCCC3)cc2)nc1Nc1cccc(S(=O)(=O)NC(C)(C)C)c1 | EP300 | thermal stability, DSF | 10 µM | ΔTm | 2.76 °C
CCN(CC)CCNC(=O)c1c(C)[nH]c(/C=C2\C(=O)Nc3ccc(F)cc32)c1C | Protein kinase C beta type (PRKCB, Homo sapiens, UniProt P05771) | enzyme activity, inhibitor | 10 µM | inhibition | 0%
Cc1cc(NC(=O)c2cccc3cc(-c4cccc5[nH]nc(N)c45)ccc23)ccc1F | Tyrosine-protein kinase ABL1 (ABL1, Homo sapiens, UniProt P00519) | enzyme activity, inhibitor | 0.1 µM | activity vs control | 85%
Cc1ccc(C(=O)Nc2ccc(CN3CCN(C)CC3)c(C(F)(F)F)c2)cc1C#Cc1cnc2cccnn12 | Serine/threonine-protein kinase Nek10 (NEK10, Homo sapiens, UniProt Q6ZWH5) | enzyme activity, inhibitor | 23.5 nM | remaining activity | 100%
COc1cc(-c2cc(-c3ccc(N4CCNCC4)cc3)cnc2N)cc(OC)c1OC | Tyrosine-protein kinase ABL1 (ABL1, Homo sapiens, UniProt P00519, H396P) | enzyme activity, inhibitor | 1 µM | inhibition | 96%
Oc1cccc(Nc2nc(-c3ccc(F)cc3F)cs2)c1 | Androgen receptor (AR, Homo sapiens, UniProt P10275) | cell-free assay | 10 µM | inhibition | 26.5%
CN(C)C1CCN(CC#Cc2nn(C3CCCC3)c3nc(NCc4ccccc4)ncc23)C1 (centres unmarked) | Tyrosine-protein kinase ITK/TSK (ITK, Homo sapiens, UniProt Q08881) | enzyme activity, inhibitor, FRET | 1 µM | inhibition | 5%
